Active and inactive are the calls of the source. No cut-off for these calls is given here.
Assays:
HT-29 [1] = assay: Cell cycle arrest in human HT-29 cells assessed as accumulation at G2-phase at 50 uM after 48 hrs by propidium iodide staining based flow cytometry (reference value: 15.45%); format: functional
[2] = tested on: Tyrosine-protein kinase ABL1 (Homo sapiens), P00519 [T315I]; assay: Inhibition of human phosphorylated ABL1 T315I mutant (S229 to K512 residues) expressed in mammalian expression system assessed as residual activity at 5 uM by KINOMEscan assay relative to control
[3] = target: Receptor tyrosine-protein kinase erbB-2 (Homo sapiens, UniProt P04626); assay: Binding affinity to human ERBB2 (K646 to V1225 residues) expressed in mammalian expression system by KINOMEscan assay
[4] = target: Casein kinase I isoform delta (Homo sapiens, UniProt P48730); assay: Inhibition of full length human CSNK1D (M1 to K409 residues) expressed in bacterial expression system assessed as residual activity at 5 uM by KINOMEscan assay relative to control
[5] = target: TGF-beta receptor type-1 (Homo sapiens) (UniProt P36897); assay: Inhibition of human TGFBR1 (D179 to M503 residues) expressed in bacterial expression system assessed as residual activity at 5 uM by KINOMEscan assay relative to control
SW-620 [6] = assay: Induction of apoptosis in human SW620 cells assessed as early apoptotic cells at 50 uM after 48 hrs by Annexin-V-FITC/propidium iodide staining based flow cytometry (reference value: 0.4%); format: functional
SW-620 [7] = assay: Induction of apoptosis in human SW620 cells assessed as reduction in MCL1 expression after 48 hrs by Western blot analysis; format: functional, cell-based
HT-29 [8] = assay: Induction of apoptosis in human HT-29 cells assessed as increase in PARP activation after 48 hrs by Western blot analysis; format: functional, cell-based
Procedure, shortened: (§1)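 HT29 or SW620 cells were treated at 0, 25, 50 and 75 μM for 48 h and lysed in RIPA with protease and phosphatase inhibitors. Protein was quantified by BCA. 50 μg lysate was run on 8–15% SDS-PAGE and transferred to PVDF. Blocking was 5% BSA/TBST for 2 h; primary antibodies were applied overnight at 4 °C, then HRP secondary 1 h at room temperature.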

SW-620 [9] = assay: Upregulation of p53 expression in human SW620 cells after 48 hrs by Western blot analysis; format: functional, cell-based
SW-620 [10] = assay: Down regulation of cyclin-B1 expression in human SW620 cells after 48 hrs by Western blot analysis; format: functional, cell-based; procedure, shortened: as §1
SW-620 [11] = assay: Cell cycle arrest in human SW620 cells assessed as accumulation at S-phase at 75 uM after 48 hrs by propidium iodide staining based flow cytometry (reference value: 43.72%); format: functional
HT-29 [12] = assay: Induction of apoptosis in human HT-29 cells assessed as reduction in BCL2 expression after 48 hrs by Western blot analysis; format: functional, cell-based; procedure, shortened: as §1
SRSF protein kinase 3 = SRSF protein kinase 3 (Homo sapiens, UniProt Q9UPE1); assay: Binding affinity to human SRPK3 (P41 to P567 residues) expressed in bacterial expression system by KINOMEscan assay
[13] = target: Epidermal growth factor receptor (Homo sapiens, UniProt P00533); assay: Binding affinity to partial length human EGFR (R669 to V1011 residues) expressed in bacterial expression system by KINOMEscan assay
[14] = target: Platelet-derived growth factor receptor beta (Homo sapiens, UniProt P09619); assay: Inhibition of human PDGFRB (V582 to Y1009 residues) expressed in bacterial expression system assessed as residual activity at 5 uM by KINOMEscan assay relative to control
HT-29 [15] = assay: Induction of apoptosis in human HT-29 cells assessed as live cells at 25 uM after 48 hrs by Annexin-V-FITC/propidium iodide staining based flow cytometry (reference value: 93.2%); format: functional
[16] = target: MAP kinase-interacting serine/threonine-protein kinase 2 (Homo sapiens, UniProt Q9HBH9); assay: Inhibition of human MKNK2 (G63 to S388 residues) expressed in mammalian expression system assessed as residual activity at 5 uM by KINOMEscan assay relative to control
SW-620 [17] = assay: Induction of apoptosis in human SW620 cells assessed as live cells at 50 uM after 48 hrs by Annexin-V-FITC/propidium iodide staining based flow cytometry (reference value: 97.5%); format: functional
[18] = target: Serine/threonine-protein kinase RIO2 (Homo sapiens, UniProt Q9BVS4); assay: Binding affinity to human RIOK2 (M1 to D313 residues) expressed in mammalian expression system by KINOMEscan assay
SW-620 [19] = assay: Induction of apoptosis in human SW620 cells assessed as early apoptotic cells at 75 uM after 48 hrs by Annexin-V-FITC/propidium iodide staining based flow cytometry (reference value: 0.4%); format: functional
SW-620 [20] = assay: Inhibition of colony formation in human SW620 cells assessed as reduction in number of colonies at 25 to 75 uM treated for 48 hrs followed by compound washout and measured after 14 hrs by crystal violet staining based assay; format: functional, cell-based
[21] = target: Cyclin-dependent kinase 3 (Homo sapiens, UniProt Q00526); assay: Inhibition of full length human CDK3 (M1 to H305 residues) expressed in bacterial expression system assessed as residual activity at 5 uM by KINOMEscan assay relative to control
[22] = target: Serine/threonine-protein kinase pim-1 (Homo sapiens, UniProt P11309); assay: Binding affinity to human PIM1 (A15 to K313 residues) expressed in bacterial expression system by KINOMEscan assay
[23] = target: Serine/threonine-protein kinase ULK2 (Homo sapiens, UniProt Q8IYT8); assay: Binding affinity to human ULK2 (M1 to S301 residues) expressed in mammalian expression system by KINOMEscan assay
HT-29 [24] = assay: Induction of apoptosis in human HT-29 cells assessed as live cells at 75 uM after 48 hrs by Annexin-V-FITC/propidium iodide staining based flow cytometry (reference value: 93.2%); format: functional
[25] = target: Tyrosine-protein kinase ABL1 (Homo sapiens, UniProt P00519); assay: Binding affinity to human phosphorylated ABL1 (S229 to K512 residues) expressed in mammalian expression system by KINOMEscan assay
[26] = target: Cyclin-dependent kinase 16 (Homo sapiens, UniProt Q00536); assay: Inhibition of human PCTK1 (G160 to A474 residues) expressed in mammalian expression system assessed as residual activity at 5 uM by KINOMEscan assay relative to control
[27] = target: Proto-oncogene tyrosine-protein kinase Src (Homo sapiens, UniProt P12931); assay: Inhibition of human SRC (L240 to L536 residues) expressed in bacterial expression system assessed as residual activity at 5 uM by KINOMEscan assay relative to control
[28] = target: Mitogen-activated protein kinase kinase kinase 9 (Homo sapiens, UniProt P80192); assay: Binding affinity to human MLK1 (V88 to W426 residues) expressed in bacterial expression system by KINOMEscan assay
Angiopoietin-1 receptor = Angiopoietin-1 receptor (Homo sapiens, UniProt Q02763); assay: Inhibition of human TIE2 (N804 to T1112 residues) expressed in bacterial expression system assessed as residual activity at 5 uM by KINOMEscan assay relative to control

## CC(C)CN(C(=O)c1cccnc1)c1c2ccccc2c(=O)n2c1[nH]c1ccccc12
HT-29 [1]
  Activity: 18.12%
[2]
  Activity: 90%
[3]
  Kd: ≥ 5 µM
[4]
  Activity: 90%
[5]
  Activity: 100%
SW-620 [6]
  Activity: 0.6%
SW-620 [7]
  Activity: Dose-dependent effect
HT-29 [8]
  Activity: Dose-dependent effect
SW-620 [9]
  Activity: Dose-dependent effect
SW-620 [10]
  Activity: Dose-dependent effect
SW-620 [11]
  Activity: 38.82%
HT-29 [12]
  Activity: Dose-dependent effect
SRSF protein kinase 3
  Kd: ≥ 5 µM
[13]
  Kd: ≥ 5 µM
[14]
  Activity: 100%
HT-29 [15]
  Activity: 88.4%
[16]
  Activity: 92%
SW-620 [17]
  Activity: 81.7%
[18]
  Kd: ≥ 5 µM
SW-620 [19]
  Activity: 0.2%
SW-620 [20]
  inhibition: Active
[21]
  Activity: 95%
[22]
  Kd: ≥ 5 µM
[23]
  Kd: ≥ 5 µM
HT-29 [24]
  Activity: 49.8%
[25]
  Kd: ≥ 5 µM
[26]
  Activity: 95%
[27]
  Activity: 100%
[28]
  Kd: ≥ 5 µM
Angiopoietin-1 receptor
  Activity: 88%
